This passage reports EC50 and IC50 results from BindingDB's records for doi:10.1016/j.bmcl.2007.10.100 (Columbia University, 2008).

Assay [1] is described as follows: Induction of human IkappaBalpha stabilization in OCI-Ly3 cells assessed as ratio of green light emiting IkappaBalpha-fused luciferase expression to red light emiting native luciferase expression.
Assay [2] in a line: Induction of human IkappaBalpha stabilization in OCI-Ly3 cells by green light emiting IkappaBalpha-fused luciferase reporter gene assay.
In the next assay the target is Transcription factor p65 (Human, UniProt Q04206). Description: Inhibition of TNF-alpha-stimulated human NF-kappaB p65 RelA subunit nuclear translocation in HUVEC. In short, it runs like this: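 HUVEC (fewer than 8 passages) were seeded at 3,000 cells/well. Compounds were added in 8-point series, either from 10 µM final in media with 0.33% DMSO diluted 1:3, or from 8 µM diluted 1:2. After 3.5 h with compound, cells were stimulated with […] for 30 min. Cells were then fixed, permeabilized, stained with Hoechst and with anti-p65 plus an Alexa 647 secondary, and imaged automatically. IC50 is from curve fitting of one experiment run in triplicate, with BAY 11-7082 as the positive control.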

Peptide text beside a SMILES is read from it. * marks the point of attachment. Cbz = O=C(OCc1ccccc1)*

Sequence of Transcription factor p65 (Q04206 whole entry): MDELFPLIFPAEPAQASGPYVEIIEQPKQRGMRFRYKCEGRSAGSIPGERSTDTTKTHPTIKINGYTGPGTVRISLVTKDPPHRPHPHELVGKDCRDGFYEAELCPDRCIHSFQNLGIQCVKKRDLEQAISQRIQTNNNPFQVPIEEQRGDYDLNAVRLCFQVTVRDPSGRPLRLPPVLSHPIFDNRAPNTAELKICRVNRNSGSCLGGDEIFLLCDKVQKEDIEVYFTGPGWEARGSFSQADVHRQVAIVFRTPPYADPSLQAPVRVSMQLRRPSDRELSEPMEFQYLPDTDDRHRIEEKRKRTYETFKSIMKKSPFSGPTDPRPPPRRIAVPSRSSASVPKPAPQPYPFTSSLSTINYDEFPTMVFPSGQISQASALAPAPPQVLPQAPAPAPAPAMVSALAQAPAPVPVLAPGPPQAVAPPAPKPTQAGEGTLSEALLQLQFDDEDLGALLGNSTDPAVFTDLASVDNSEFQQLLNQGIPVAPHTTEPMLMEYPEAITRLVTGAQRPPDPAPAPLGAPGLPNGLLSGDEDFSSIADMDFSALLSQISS

Take `COc1ccc2c(c1)-c1ccc3cccnc3c1NS2(=O)=O`: the figures for the EC50 in assay [1] and in assay [2] were 1.4 µM and 1.3 µM, respectively. For the same molecule, the midpoint of inhibition at Transcription factor p65, the IC50, lay at 1 µM.

For `Cc1ccc2ccc3c(c2n1)NS(=O)(=O)c1ccc(C(F)(F)F)cc1-3`, the EC50 was determined as 7.2 µM in assay [1] and 8.9 µM in assay [2]. At Transcription factor p65, this molecule came in with an IC50 of 1.2 µM.

`COc1ccc2c(c1)-c1ccc3ccc(C)nc3c1NS2(=O)=O`: the values for the EC50 in assay [1] and in assay [2] were 3.4 µM and 3.7 µM, respectively. Moreover, the half-inhibitory concentration (IC50) at Transcription factor p65 is 2.5 µM.

In the case of `COc1cc2ccc(C)nc2c2c1-c1cc(C)ccc1S(=O)(=O)N2`, the values for the concentration giving a half-maximal response (EC50) in assay [1] and in assay [2] were 2.3 µM and 1.4 µM, respectively. On Transcription factor p65, this molecule yielded a concentration for half-maximal inhibition (IC50) of 0.9 µM.

Regarding `Cc1cnc2c3c(ccc2c1)-c1ccccc1S(=O)(=O)N3`, the 50% effective concentration (EC50) in assay [1] came to 10 µM; in assay [2], 7 µM.

With `O=S1(=O)Nc2c(ccc3cccnc23)-c2cc(Cl)ccc21`, the concentration giving a half-maximal response (EC50) was found to be 11 µM in assay [1] and 1.1 µM in assay [2]. For the same molecule, the concentration for half-maximal inhibition (IC50) on Transcription factor p65 came to 1.1 µM.

For `O=S1(=O)Nc2c(ccc3cccnc23)-c2cc(F)ccc21`, the concentration giving a half-maximal response (EC50) in assay [1] turned out to be 12 µM; in assay [2], 4.1 µM. This molecule also gave an IC50 against Transcription factor p65 of 1.7 µM.

Turning to `COc1cc2cccnc2c2c1-c1cc(C)ccc1S(=O)(=O)N2`, the figures for the EC50 in assay [1] and in assay [2] were 1.6 µM and 1.3 µM, respectively. On Transcription factor p65, this molecule returned an IC50 of 1.2 µM.

In the case of `Cc1ccc2c(c1)-c1ccc3cccnc3c1NS2(=O)=O`, the EC50 in assay [1] was 0.8 µM; in assay [2], 0.5 µM. Moreover, the IC50 against Transcription factor p65 was 0.6 µM.

Consider `Cc1ccc2cccc(NS(=O)(=O)c3ccc(Cl)s3)c2n1`, for which the EC50 worked out at 2.1 µM in assay [1] and 1.4 µM in assay [2]. For the same molecule, the IC50 against Transcription factor p65 was determined as 1 µM.

As for `O=S(=O)(Nc1cccc2cccnc12)c1ccc(Br)s1`, the figures for the EC50 in assay [1] and in assay [2] were 6.8 µM and 5.9 µM, respectively. For the same molecule, inhibition against Transcription factor p65 was half-maximal at 1.1 µM (IC50).

As to `O=S(=O)(Nc1cccc2cccnc12)c1ccc(Cl)s1`, the EC50 in assay [1] and in assay [2] was 2.7 µM throughout. Moreover, the concentration for half-maximal inhibition (IC50) at Transcription factor p65 amounted to 1.3 µM.

As for `COc1cc(NS(=O)(=O)c2ccc(C)cc2N)c2nc(C)ccc2c1`, the figures for the half-maximal effective concentration (EC50) in assay [1] and in assay [2] were 3 µM and 9.4 µM, respectively.

As to `COc1cc(NS(=O)(=O)c2ccc(C)cc2N)c2ncccc2c1`, the EC50 in assay [1] and in assay [2] was 4 µM each time. For the same molecule, half-maximal inhibition against Transcription factor p65 (IC50) was put at 1 µM.

Turning to `Nc1ccccc1S(=O)(=O)Nc1cccc2cccnc12`, the EC50 in assay [1] amounted to 8.5 µM; in assay [2], 11 µM. This molecule showed an IC50 against Transcription factor p65 of 2 µM.

`COc1cc(NS(=O)(=O)c2ccc(C)cc2)c2nc(C)ccc2c1`: the EC50 in assay [1] and in assay [2] was 20 µM throughout. This molecule also had an IC50 at Transcription factor p65 greater than 10 µM.

With `COc1cc(NS(=O)(=O)c2ccc(C)cc2[N+](=O)[O-])c2nc(C)ccc2c1`, the EC50 in assay [1] is greater than 57 µM; in assay [2] it was greater than 10 µM.

Consider `COc1cc(NS(=O)(=O)c2ccc(C)cc2[N+](=O)[O-])c2ncccc2c1`, for which the values for the concentration giving a half-maximal response (EC50) in assay [1] and in assay [2] were 7.6 µM and 6.8 µM, respectively. Moreover, the midpoint of inhibition at Transcription factor p65, the IC50, lay at 2.1 µM.

Take `O=[N+]([O-])c1cc(C(F)(F)F)ccc1S(=O)(=O)Nc1cccc2cccnc12`: the EC50 in assay [1] came to 20 µM; in assay [2], 3.6 µM. The IC50 on Transcription factor p65 came out at 3.7 µM.

For the molecule `Cc1ccc([N+](=O)[O-])cc1S(=O)(=O)Nc1cccc2cccnc12`, the 50% effective concentration (EC50) was greater than 10 µM in assay [1] and 1 µM in assay [2]. On Transcription factor p65, 1.6 µM corresponded to half-maximal inhibition (IC50).

Take `Cc1ccc2cccc(NS(=O)(=O)c3ccccc3[N+](=O)[O-])c2n1`: the values for the EC50 in assay [1] and in assay [2] were 8 µM and 6.8 µM, respectively. It took 3.8 µM to reach half-maximal inhibition against Transcription factor p65 (IC50).

`O=[N+]([O-])c1ccc(S(=O)(=O)Nc2cccc3cccnc23)cc1`: the EC50 in assay [1] was 17 µM; in assay [2], 6.5 µM. This molecule displayed a 50% inhibitory concentration (IC50) against Transcription factor p65 of 1.5 µM.

For the molecule `Cc1ccc2ccc3c(c2n1)NS(=O)(=O)c1ccc(O)cc1-3`, the EC50 was 11 µM in assay [1] and 8 µM in assay [2]. This molecule came in with an IC50 against Transcription factor p65 of 10 µM.

Consider `O=S1(=O)Nc2c(ccc3cccnc23)-c2cc(C(F)(F)F)ccc21`, for which the 50% effective concentration (EC50) in assay [1] came out at 1 µM; in assay [2], 0.7 µM. Moreover, inhibition on Transcription factor p65 was half-maximal at 1 µM (IC50).

`Cc1ccc2cccc(NS(=O)(=O)c3ccc(Br)s3)c2n1`: the 50% effective concentration (EC50) in assay [1] was determined as 6.4 µM; in assay [2], 6.1 µM. This molecule yielded a half-maximal inhibitory concentration (IC50) against Transcription factor p65 of 1.4 µM.

`O=S(=O)(Nc1cccc2cccnc12)c1cccs1`: the half-maximal effective concentration (EC50) came to 9 µM in assay [1] and 5.3 µM in assay [2]. The molecule further gave a concentration for half-maximal inhibition (IC50) against Transcription factor p65 of 3.6 µM.

Take `Cc1ccc2cccc(NS(=O)(=O)c3ccccc3N)c2n1`: the half-maximal effective concentration (EC50) in assay [1] and in assay [2] was 8 µM throughout. Besides, 2.8 µM corresponded to half-maximal inhibition against Transcription factor p65 (IC50).

On to `COc1ccc(S(=O)(=O)Nc2cccc3ccc(C)nc23)c([N+](=O)[O-])c1`, for which, on Transcription factor p65, the half-inhibitory concentration (IC50) was 1 µM.

On to `Cc1ccc2cccc(NS(=O)(=O)c3cc([N+](=O)[O-])ccc3C)c2n1`, for which the 50% effective concentration (EC50) in assay [1] is greater than 57 µM; in assay [2], greater than 20 µM.

For the molecule `Cc1ccc2cccc(NS(=O)(=O)c3ccc(C(F)(F)F)cc3[N+](=O)[O-])c2n1`, the EC50 in assay [1] was 3.6 µM; in assay [2] it was 10 µM. In addition, the concentration for half-maximal inhibition (IC50) against Transcription factor p65 was determined as 1.1 µM.

As for `Cc1ccc2cccc(NS(=O)(=O)c3cccc([N+](=O)[O-])c3)c2n1`, the EC50 turned out to be 13 µM in assay [1] and 6 µM in assay [2]. Also, on Transcription factor p65, it took 0.9 µM to reach half-maximal inhibition (IC50).

As for `COc1cnc2c3c(ccc2c1)-c1ccccc1S(=O)(=O)N3`, on Transcription factor p65, the half-inhibitory concentration (IC50) is 2.5 µM.

As for `O=[N+]([O-])c1ccccc1S(=O)(=O)Nc1cccc2cccnc12` [2-nitro-N-quinolin-8-yl-benzenesulfonamide], the 50% effective concentration (EC50) was 12 µM in assay [1] and 11 µM in assay [2]. Also, on Transcription factor p65, inhibition was half-maximal at 3.2 µM (IC50).

Turning to `O=S1(=O)Nc2c(ccc3cccnc23)-c2ccccc21` [5H-quinolino[8,7-c][1,2]benzothiazine 6,6-dioxide], the half-maximal effective concentration (EC50) in assay [1] worked out at 2.6 µM; in assay [2], 2.2 µM. At Transcription factor p65, this molecule had an IC50 of 1 µM.

`Cc1ccc(S(=O)(=O)/C=C/C#N)cc1` [BAY-11-7082]: on Transcription factor p65, the half-maximal inhibitory concentration (IC50) turned out to be 3 µM.

Consider `O=S(=O)(Nc1cccc2cccnc12)c1ccccc1` [N-(quinolin-8-yl)benzenesulfonamide], for which the EC50 in assay [1] was 20 µM; in assay [2], 17 µM. The concentration for half-maximal inhibition (IC50) at Transcription factor p65 is greater than 10 µM.

As for `CC(C)C[C@@H](C=O)NC(=O)[C@H](CC(C)C)NC(=O)[C@H](CC(C)C)NC(=O)OCc1ccccc1` [{1-[(S)-(S)-1-((S)-1-Formyl-3-methyl-butylcarbamoyl)-3-methyl-butylcarbamoyl]-3-methyl-butyl}-carbamic acid benzyl ester] (Cbz-Leu-Leu-Leu-aldehyde), the concentration giving a half-maximal response (EC50) in assay [1] was determined as 5.2 µM; in assay [2], 1 µM.
